The RNAGym collection of RNA variant scans (doi:10.1126/science.aae0568)
Fewer inactive variants are shown than the library holds.

B1: tRNA (parent)
chain: GUUCCGUUGGCGUAAUGGUAACGCGUCUCCCUCCUAAGGAGAAGACUGCGGGUUCGAGUCCCGUACGGAACG

Variants of: B1
Experiment: yeast fitness relative to wild type (ratio to wild type); higher = fitter; tRNA-Arg(CCU), competitive growth, 37 C, YPD
Outline: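 Gene amplicons from the start population and from each of six end populations were read by 100-nucleotide paired-end sequencing. Those end populations came from pooled Saccharomyces cerevisiae strains carrying tRNA-Arg(CCU) gene variants at the native locus, competed in YPD at 37°C for 24 hours. Fitness relative to wild type was worked out from changes in genotype frequencies. Genotypes needed ≥ 100 starting reads, and estimates < 0.5 were set to 0.5.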

Variant | yeast fitness
GUUCCGUUGGCGUAAUGGUAACGCGUCUCCCUCCUAAGGAGAUGACCGCGGGUUAGAGUCCCGUACGGAACG [A43U U47C C55A] | ≤ 0.5
GUUCCGUUGGCGUAAUGGUAACGCGUCUCCCUCCUAAGGAGAUGACCGCGGGUUGGAGUCCCGUACGGAACG [A43U U47C C55G] | ≤ 0.5
GUUCCGUUGGCGUAAUGGUAACGCGUCUCCCUCCUAAGGAGAAAAUUGCGGGUUCGAGUCCCGUACGGCACG [G44A C46U A69C] | 0.996
GUUCCGUUGGCGUAAUGGUAACGCGUCUCCCUCCUAAGGAGAAGGUUGCGCGUUCGAGUCCCGUACCGAACG [A45G C46U G51C G67C] | ≤ 0.5
GUUCCGUUGGCGUAAUGGUAACGCGUCUCCCUCCUAAGGAGAAAACUGCGGGUUCGGGUCCCGUACGGAACG [G44A A57G] | 0.688
GUUCCGUUGGCGUAAUGGUAACGCGUCUCCCUCCUAAGGAGAUGACUGCGGGUUCCAGUCACGUACGGAACG [A43U G56C C61A] | ≤ 0.5
GUUCCGUUGGCGUAAUGGUAACGCGUCUCCCUCCUAAGGAGAAGCCUGCGGGUUUGAGUCCCGUACGGCACG [A45C C55U A69C] | ≤ 0.5
GUUCCGUUGGCGUAAUGGUAACGCGUCUCCCUCCUAAGGAGAAGCCUGCGGGUUCGAGUCCCGUCCGGAACG [A45C A65C] | 0.683
GUUCCGUUGGCGUAAUGGUAACGCGUCUCCCUCCUAAGGAGAACACCGCGGGUUCGAAUCCCGUACGGAACG [G44C U47C G58A] | 0.766
GUUCCGUUGGCGUAAUGGUAACGCGUCUCCCUCCUAAGGAGAAGGCUGCGGGUUUGAGUCCCGUACAGAACG [A45G C55U G67A] | 0.656
GUUCCGUUGGCGUAAUGGUAACGCGUCUCCCUCCUAAGGAGAAGCCUGCGGGUUCCAGUCCCGUACGGAACG [A45C G56C] | 0.64
GUUCCGUUGGCGUAAUGGUAACGCGUCUCCCUCCUAAGGAGAAGCCUGCGGGUUCAAGUCCCGUACGGAACG [A45C G56A] | 0.977
GUUCCGUUGGCGUAAUGGUAACGCGUCUCCCUCCUAAGGAGAAGCCUGCGGGUUCGAGUCCCGUACGGAUCG [A45C A70U] | 0.862
GUUCCGUUGGCGUAAUGGUAACGCGUCUCCCUCCUAAGGAGAACACUGCCGGUUCGGGUCCCGUCCGGAACG [G44C G50C A57G A65C] | 0.561
GUUCCGUUGGCGUAAUGGUAACGCGUCUCCCUCCUAAGGAGAAGGCUGCGGGUUCGUGUCCCGUACGGAACG [A45G A57U] | 0.751
GUUCCGUUGGCGUAAUGGUAACGCGUCUCCCUCCUAAGGAGAAAACUGGGGGUUCGAGUCCCGUACGGAUCG [G44A C49G A70U] | ≤ 0.5
GUUCCGUUGGCGUAAUGGUAACGCGUCUCCCUCCUAAGGAGAAGCCUGCGGGUUCGAGUCCCGUACGCAACG [A45C G68C] | 0.839
GUUCCGUUGGCGUAAUGGUAACGCGUCUCCCUCCUAAGGAGAAGCCUGCGGGUUCGAGUCCUGUACGGAACG [A45C C62U] | 0.842
GUUCCGUUGGCGUAAUGGUAACGCGUCUCCCUCCUAAGGAGAACACUGCGGGUCCGAGUACCGUACGGAACG [G44C U54C C60A] | ≤ 0.5

Variant | yeast fitness
GUUCCGUUGGCGUAAUGGUAACGCGUCUCCCUCCUAAGGAGAACACUGGGGGUUCGAGUCCCGAACGGAACG [G44C C49G U64A] | ≤ 0.5
GUUCCGUUGGCGUAAUGGUAACGCGUCUCCCUCCUAAGGAGAAGCCUGCGGGUUUGAGUCCCGUACGGAACG [A45C C55U] | 0.692
GUUCCGUUGGCGUAAUGGUAACGCGUCUCCCUCCUAAGGAGAAGCCUGCGGGUUCGAGUGCCGUACGGAACG [A45C C60G] | 0.603
GUUCCGUUGGCGUAAUGGUAACGCGUCUCCCUCCUAAGGAGAUGACUGCGGGUUCCAGUCCCGUACGGAACG [A43U G56C] | 0.702
GUUCCGUUGGCGUAAUGGUAACGCGUCUCCCUCCUAAGGAGAACACUGCGGGUUCGAGUACCGUACGGAACG [G44C C60A] | 0.572
GUUCCGUUGGCGUAAUGGUAACGCGUCUCCCUCCUAAGGAGAAGGCUGCGGGUUCGAGUCCAGUACGGAACG [A45G C62A] | 0.8
GUUCCGUUGGCGUAAUGGUAACGCGUCUCCCUCCUAAGGAGAAGGCUGCGGGUUCGAGUCCGGUACGGAACG [A45G C62G] | 0.832
GUUCCGUUGGCGUAAUGGUAACGCGUCUCCCUCCUAAGGAGAAAACCGCGGGUUCGAGUCCCGUACGGAACG [G44A U47C] | 0.979
GUUCCGUUGGCGUAAUGGUAACGCGUCUCCCUCCUAAGGAGAUGACUGCGGGUUCGAGCCCCGUACGGAACG [A43U U59C] | 1.02
GUUCCGUUGGCGUAAUGGUAACGCGUCUCCCUCCUAAGGAGAAGCUUGCGGGUUCGAGUCCCGUACGGAACG [A45C C46U] | 1.02
GUUCCGUUGGCGUAAUGGUAACGCGUCUCCCUCCUAAGGAGAAGGCUGCGGGUUUGAGUCCCGUCCGGAACG [A45G C55U A65C] | ≤ 0.5
GUUCCGUUGGCGUAAUGGUAACGCGUCUCCCUCCUAAGGAGAAGGCUGCGGGUUUGAGUCCCGUGCGGAACG [A45G C55U A65G] | 0.544
GUUCCGUUGGCGUAAUGGUAACGCGUCUCCCUCCUAAGGAGAAAACUGCGGGUUCGACUCCCGUAUGGAACG [G44A G58C C66U] | 0.667
GUUCCGUUGGCGUAAUGGUAACGCGUCUCCCUCCUAAGGAGAACAUUGCGGGUUCGAGUCCGGUACGGAACG [G44C C46U C62G] | 0.787
GUUCCGUUGGCGUAAUGGUAACGCGUCUCCCUCCUAAGGAGAAAACUGCGGGUUCGAGUCCCGUACGAAACG [G44A G68A] | 0.802
GUUCCGUUGGCGUAAUGGUAACGCGUCUCCCUCCUAAGGAGAAAACUGCGGGUUCGAGUUCGGUACGGAACG [G44A C60U C62G] | 0.596
GUUCCGUUGGCGUAAUGGUAACGCGUCUCCCUCCUAAGGAGAACACUGCGGGUUCGAAUCCCGUACGGAACG [G44C G58A] | 1.02
GUUCCGUUGGCGUAAUGGUAACGCGUCUCCCUCCUAAGGAGAACACUGCGGGUUCGACUCCCGUACGGAACG [G44C G58C] | 0.919
GUUCCGUUGGCGUAAUGGUAACGCGUCUCCCUCCUAAGGAGAAGCCCGCGGGUUCGAGUCCCGCCCGGAACG [A45C U47C U64C A65C] | 0.725
